Reference: article PMC4227885 (Science translational medicine, 2013)
Like-named read-outs stand apart in the source and are kept apart here.

Legend:
[1] = molecular target: human cytochrome bc1 (derived from HEK-293 cells) (Homo sapiens, UniProt P00156); test: Inhibition of human cytochrome bc1 activity; format: biochemical
[2] = tested on: P. falciparum strain 3D7 oocyst formation; conditions: comparable SMFA; cited from earlier work
[3] = tested on: P. yoelii in CD1 Swiss mice; conditions: for ED90: P. yoelii, 4-day test, oral, PEG400 vehicle
P. berghei ookinete = test: In vitro ookinete assay; format: cell-based; conditions: read-out: IC50 ookinete production
[4] = tested on: late stage IV - V P. falciparum gametocytes; test: Late stage gametocyte viability, high content imaging; format: cell-based; conditions: read-out: IC50 stage IV-V gametocyte viability
P. falciparum [5] = test: Immuno-deficient; format: in vivo
Method in brief: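 NOD-scid IL2Rγnull-type immunodeficient mice were engrafted with human erythrocytes and infected with P. falciparum. The test compound was given orally daily for 4 consecutive days as a non-optimized suspension, not in PEG400 (3 vehicle mice, 11 treated). Parasitemia was measured by FACS, with Giemsa smears at 48 h. Blood levels were followed over 23 h after the first dose. ED90 was taken at day 7 versus vehicle. AUCED90 was estimated graphically from AUC0→23h versus log10 day-7 parasitemia for each mouse.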

J774 mouse macrophages = format: cell-based
[6] = tested on: P. falciparum (NF54) gametocytes (Stage I-II); test: Inhibition of early stage gametocyte development; format: cell-based; conditions: three days exposure of Stage I-II gametocytes
[7] = molecular target: hERG (human-Ether-a-go-go-Related Gene) channel (Homo sapiens, UniProt Q12809); format: cell-based
Chain of hERG (human-Ether-a-go-go-Related Gene) channel (Q12809 whole entry): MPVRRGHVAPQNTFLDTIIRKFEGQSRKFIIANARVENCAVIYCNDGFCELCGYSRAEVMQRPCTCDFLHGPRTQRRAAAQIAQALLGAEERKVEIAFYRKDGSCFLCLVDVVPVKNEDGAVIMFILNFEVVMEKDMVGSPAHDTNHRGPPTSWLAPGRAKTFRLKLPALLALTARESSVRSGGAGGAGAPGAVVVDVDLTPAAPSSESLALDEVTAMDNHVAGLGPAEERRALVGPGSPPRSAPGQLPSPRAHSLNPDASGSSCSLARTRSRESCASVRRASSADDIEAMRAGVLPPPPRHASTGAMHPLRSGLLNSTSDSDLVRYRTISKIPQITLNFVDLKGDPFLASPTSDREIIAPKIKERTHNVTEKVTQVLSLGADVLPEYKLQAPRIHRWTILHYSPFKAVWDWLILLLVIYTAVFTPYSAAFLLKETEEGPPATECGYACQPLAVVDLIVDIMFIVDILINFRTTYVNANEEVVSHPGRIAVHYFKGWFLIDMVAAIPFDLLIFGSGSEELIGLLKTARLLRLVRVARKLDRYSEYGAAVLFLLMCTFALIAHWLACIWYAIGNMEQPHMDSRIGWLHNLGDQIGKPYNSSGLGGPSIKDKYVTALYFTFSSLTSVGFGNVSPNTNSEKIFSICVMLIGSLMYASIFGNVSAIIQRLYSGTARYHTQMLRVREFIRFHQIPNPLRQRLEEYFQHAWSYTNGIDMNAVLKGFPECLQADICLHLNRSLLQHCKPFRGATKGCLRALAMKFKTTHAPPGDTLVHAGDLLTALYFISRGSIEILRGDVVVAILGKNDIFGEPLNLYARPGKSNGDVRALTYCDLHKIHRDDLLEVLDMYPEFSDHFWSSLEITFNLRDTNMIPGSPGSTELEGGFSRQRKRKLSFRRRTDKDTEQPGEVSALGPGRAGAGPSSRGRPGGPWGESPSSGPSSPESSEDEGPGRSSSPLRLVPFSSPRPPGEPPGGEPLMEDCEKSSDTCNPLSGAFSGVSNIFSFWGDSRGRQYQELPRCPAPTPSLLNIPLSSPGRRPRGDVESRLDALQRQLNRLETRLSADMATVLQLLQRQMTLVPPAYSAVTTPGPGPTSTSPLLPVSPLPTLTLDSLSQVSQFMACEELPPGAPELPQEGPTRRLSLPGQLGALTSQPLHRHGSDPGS

[8] = tested on: P. falciparum strains (D6, Dd2, TM90-C2B, V1/S); test: In vitro isobolar testing with proguanil, fixed combination ratios; format: cell-based; conditions: isobolar testing against 4 strains
[9] = molecular target: P. falciparum cytochrome bc1 (Plasmodium falciparum, UniProt Q02768); format: biochemical; conditions: read-out: IC50, nM P. falciparum cytochrome bc1; P. falciparum mitochondria
Chain of P. falciparum cytochrome bc1 (Q02768 whole entry): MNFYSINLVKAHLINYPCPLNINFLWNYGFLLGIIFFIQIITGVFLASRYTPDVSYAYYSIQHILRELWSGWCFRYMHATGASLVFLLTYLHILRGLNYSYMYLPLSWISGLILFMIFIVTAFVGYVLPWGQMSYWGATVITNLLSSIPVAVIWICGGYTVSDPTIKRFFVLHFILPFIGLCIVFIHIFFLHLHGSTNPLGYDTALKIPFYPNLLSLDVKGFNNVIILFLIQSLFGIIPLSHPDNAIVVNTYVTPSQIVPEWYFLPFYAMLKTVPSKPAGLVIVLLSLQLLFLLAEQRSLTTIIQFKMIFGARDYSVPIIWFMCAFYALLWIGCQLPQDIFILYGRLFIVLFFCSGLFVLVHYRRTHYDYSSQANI

[10] = tested on: exoerythrocytic stages of P. berghei; test: In vitro liver stage assay, luciferase sporozoites on HEPG2 hepatoma cells; format: cell-based; conditions: read-out: EC50, luciferase expression, 44 h post infection
Method in brief: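 Luciferase-expressing P. berghei sporozoites were added to HepG2 hepatoma monolayers and allowed to infect for 1 h. A dilution series of the test compound was then added and plates were incubated at 37 °C. Luciferase was read 44 h post infection. EC50 came from a nonlinear logistic dose-response fit.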

[11] = tested on: major cytochrome P450 enzymes; test: Cytochrome P450 inhibition; format: in vitro ADME; conditions: at concentrations needed for efficacy
[12] = tested on: P. berghei oocyst formation in Anopheles stephensi mosquitoes; test: Oocyst formation after membrane feeding of drug-spiked infected blood; format: in vivo
Method in brief: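 Mouse blood infected with GFP-expressing P. berghei was mixed with the test compound and placed at once in membrane feeders at 39 °C. It was offered to about 75 overnight-starved mosquitoes. After 7 days, fluorescent oocysts on dissected midguts were counted by semi-automated image capture and analysis. DMSO was the negative control.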

[13] = tested on: P. berghei oocysts in Anopheles stephensi; test: In vivo transmission blocking, mosquitoes fed on treated infected mice; conditions: for inhibition at 10 mg/kg: read-out: inhibition of oocyst production
Method in brief: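 Mice at about 3% P. berghei parasitemia received a single oral dose of test compound (0.1–10 mg/kg) or vehicle. Female Anopheles stephensi fed on the mice 1 h after treatment. Midguts were dissected on day 10 post infection and examined for oocysts. Dihydroartemisinin and primaquine (10 mg/kg) were positive controls.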

[14] = tested on: transgenic P. falciparum clone D10yDHOD; test: Susceptibility of transgenic clone expressing yeast DHOD; format: cell-based, Plasmodium falciparum
P. falciparum [15] = test: In vitro parasite reduction ratio; format: cell-based
[16] = Pharmacokinetics in mice, intravenous and oral; format: in vivo, mouse; conditions: 0.3 mg/kg oral in PEG400
Method in brief: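 Non-fasted male Swiss outbred mice were used. The IV dose was 0.1 mg/kg, formulated in mouse plasma and given via the tail vein. The oral dose was 0.3 mg/kg by gavage, as a solution in undiluted PEG400.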

[17] = tested on: P. falciparum clinical isolates; test: Ex vivo susceptibility of clinical field isolates, modified WHO microtest; format: cell-based, Plasmodium falciparum; conditions: read-out: median EC50, Papua, Indonesia
Method in brief: (§1)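 Isolates were taken from patients attending malaria clinics in southern Papua, Indonesia, and tested ex vivo by a modified WHO microtest. Median IC50 was reported separately for each species. Comparisons used the Wilcoxon rank sum test.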

[18] = Metabolic stability in liver microsomes; format: in vitro ADME; conditions: in vitro incubation with liver microsomes, multiple species
two rat cell lines = conditions: read-out: IC50 level, ATP levels; either of two rat cell lines, galactose medium
[19] = tested on: P. falciparum strain 3D7 oocyst formation; test: Standard membrane feeding assay; format: in vivo
[20] = tested on: 100 neurotransmitter receptors, peptide receptors, ion channels, reuptake sites, and enzymes
[21] = tested on: 5-strain Ames bacterial assay; format: cell-based
[22] = tested on: P. cynomolgi liver schizonts; test: In vitro liver stage assay in primary rhesus hepatocytes; format: cell-based; conditions: read-out: IC50 liver schizonts, 6-day incubation
[23] = Aqueous solubility, kinetic and thermodynamic methods; format: physicochemical
Method in brief: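 Kinetic method: DMSO stock diluted into various media. Thermodynamic method: equilibrium solubility with physiologically relevant media and incubation time.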

[24] = tested on: murine bone marrow derived hematopoietic progenitors (CFU-GM, BFUE, CFU-GEMM); format: cell-based
[25] = tested on: P. berghei (luciferase) sporozoite infections of BALB/c mice; test: In vivo liver stage, sporozoite infection with bioluminescence imaging; conditions: per os one hour post infection
Method in brief: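 BALB/c mice (5 per group) were infected with luciferase-expressing P. berghei sporozoites. One hour later they received a single dose of test compound by gavage; untreated mice served as controls. For bioluminescence imaging at 44 h and on days 6 and 13, mice were injected with D-luciferin and anesthetized, tracking liver and blood stages.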

[26] = tested on: P. falciparum strains (D6, 3D7, Dd2, W2, recent isolates from SE Asia, TM90-C2B); format: cell-based, Plasmodium falciparum; conditions: atovaquone-resistant clinical isolate TM90-C2B
[27] = tested on: human foreskin fibroblasts (HFF); format: cell-based
[28] = tested on: P. berghei infected ICR mice; test: Thompson test, blood stage efficacy; format: in vivo
[29] = tested on: P. vivax clinical isolates; test: Ex vivo susceptibility of clinical field isolates, modified WHO microtest; format: cell-based, Plasmodium vivax; conditions: read-out: median EC50, Papua, Indonesia
Method in brief: as §1

SMILES: Cc1[nH]c2ccccc2c(=O)c1-c1ccc(Oc2ccc(OC(F)(F)F)cc2)cc1 [ELQ-271]
- IC50 ([1]; read-out: IC50 human cytochrome bc1, enzyme derived from HEK cells): 1990 nM

SMILES: C[C@H]1Cc2c([nH]c3cc(Cl)c(F)cc23)[C@@]2(N1)C(=O)Nc1ccc(Cl)cc12 [NITD609]
- concentration required to completely inhibit oocyst formation [2]: 500 nM

SMILES: O=C1C(O)=C([C@H]2CC[C@H](c3ccc(Cl)cc3)CC2)C(=O)c2ccccc21 [Atovaquone, reference compound]
- ED90 [3]: 0.04 mg/kg/day
- IC50 (P. berghei ookinete; Plasmodium berghei, 24 h): 67 nM
- IC50 [1]: 460 nM

SMILES: COc1ccc(C[C@H](N)C(=O)N[C@H]2[C@@H](O)[C@H](n3cnc4c(N(C)C)ncnc43)O[C@@H]2CO)cc1 [puromycin, reference compound]
- IC50 ([4]; Plasmodium falciparum, 72 h): 75.3 nM

SMILES: COc1cc2[nH]c(C)c(-c3ccc(Oc4ccc(OC(F)(F)F)cc4)cc3)c(=O)c2cc1Cl [ELQ-300]
- dose that reduced parasitemia by 90% at day 7 (ED90) (P. falciparum [5]; SCID mice, oral daily for four days, suspension formulation): 5.9 mg/kg/day
- estimated exposure at the ED90 dose (AUCED90) (P. falciparum [5]; SCID mouse model, blood): 1.1 μg·h/mL/day
- non-recrudescence dose relative to atovaquone ([3]; P. yoelii murine model): 30 times lower
- ED90 [3]: 0.15 mg/kg/day
- AUCED90 ([3]; mouse, in vivo): 1.4 μg·h/mL/day
- drug exposure (AUC0-24 h) in peripheral blood at the ED90 ([3]; mouse, in vivo, po): 1.4 µg·h/mL
- IC50 (J774 mouse macrophages): > 10 µM
- lowest exposure preventing gametocyte development to Stage IV [6]: ≤ 0.1 µM
- IC50 [7]: > 11 µM
- interaction with proguanil [8]: strong pharmacological synergism
- IC50 (P. berghei ookinete; first 24 h of development, GFP endpoint): 56 nM
- IC50 [9]: 0.58 nM
- EC50 [10]: 1.02 nM
- inhibition of the major cytochrome P450 enzymes [11]: did not inhibit
- reduction of oocyst burden in mosquito midguts ([12]; 10 nM): 19.2%
- reduction of the total oocyst count relative to controls ([12]; blood containing 100 nM): 99.4%
- oocyst formation ([12]; blood containing 1 μM drug): no oocysts formed
- dose that completely prevented transmission (oocyst development) ([13]; single oral dose, feeding one hour after treatment): ≥ 0.1 mg/kg
- sensitivity of D10yDHOD transfectants [14]: insensitive
- time required to kill >99.9% of parasites (P. falciparum [15]; 10x EC50 concentration): ≈ 100 h
- speed of action (P. falciparum [15]; exposure up to 120 hr): slow-acting
- Tmax [16]: approximately 7.5 h
- oral bioavailability [16]: approximately 100%
- EC50 [17]: 14.9 nM
- stability to metabolic degradation by cytochrome P450 enzymes [18]: highly stable
- IC50 (two rat cell lines): > 100 µM
- concentration that completely blocked oocyst formation ([19]; one of two independent studies): ≥ 10 nM
- reduction in oocyst formation ([19]; the other study, 10 nM): 95.9%
- inhibition in screen of 100 targets [20]: did not observe any significant inhibition
- mutagenic potential [21]: lacks mutagenic potential
- IC50 [22]: ~100 nM
- aqueous solubility [23]: low aqueous solubility
- IC50 [24]: > 10 µM
- IC50 ([4]; 72 hr): 71.9 nM
- single dose that completely blocked infection [25]: ≥ 0.03 mg/kg
- cross-resistance with atovaquone in TM90-C2B [26]: 1.3 fold
- IC50 [27]: > 10 µM
- curative blood stage dose ([28]; Thompson or Peter's tests): 1 mg/kg
- fifty percent effective dose (ED50) ([28]; Thompson test, P. berghei, ICR mice): 0.016 mg/kg/day
- IC50 ([1]; read-out: IC50, nM human cytochrome bc1, derived from HEK-293 cells): > 10000 nM
- EC50 [29]: 17.9 nM

SMILES: COc1cc(NC(C)CCCN)c2ncccc2c1 (stereo not shown) [primaquine]
- inhibition at 10 mg/kg [13]: 95.4%

SMILES: C[C@H]1[C@@H](O)O[C@@H]2O[C@@]3(C)CC[C@H]4[C@H](C)CC[C@@H]1[C@@]24OO3 [dihydroartemisinin]
- inhibition at 10 mg/kg [13]: 63.7%
